Results taken from ChEMBL document CHEMBL4041468, “Effects of Koumine on Adjuvant- and Collagen-Induced Arthritis in Rats” (J Nat Prod, 2016).
The source made the active and inactive calls.

Experiments:
Rattus norvegicus [1] = assay: (§1) Antiarthritic activity in Lewis rat Freund's adjuvant-induced arthritis model assessed as change in thymus weight at 0.6 to 15 mg/kg, ig administered through gavage pretreated for 1 hr followed by adjuvant challenge subsequent treatment for 9 days measured alternate days up to 24 days post dose; format: functional, organism-based
Method in brief: (§2)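 Female Lewis rats (8 weeks old, 120−140 g) given a single intradermal injection of 0.1 mL CFA (10 mg heat-killed M. tuberculosis per 1 mL paraffin oil) into the right hind paw. Oral gavage in sterile saline 1 h before induction, then daily for the next 9 d. Sacrifice by exsanguination under deep anesthesia 24 d after adjuvant. Spleen, liver and thymus weighed and corrected for body weight (g/100 g). n = 10; one-way ANOVA with Student−Newman−Keuls.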

Rattus norvegicus [2] = assay: Antiarthritic activity in Wistar rat type-2 collagen-induced arthritis model assessed as reduction in serum IL-1beta level at 3 to 15 mg/kg, ig via gavage administered 10 consecutive days starting from day 20 post type-2 collagen injection by ELISA method; format: functional, organism-based
Method in brief: (§3)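 CIA Wistar rats dosed by gavage daily for 10 d from day 20 post first CII injection. Trunk blood serum stored at −70 °C. Right hind paw joint tissue homogenized at 200 mg/mL in PBS with 50 U/mL aprotinin, then centrifuged at 3000 rpm for 20 min at 4 °C. IL-1β and TNF-α quantified by ELISA kits in serum and supernatant. n = 10; one-way ANOVA with SNK.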

Rattus norvegicus [3] = assay: Antiarthritic activity in Wistar rat type-2 collagen-induced arthritis model assessed as reduction in joint tissue TNF-alpha level at 15 mg/kg, ig via gavage administered 10 consecutive days starting from day 20 post type-2 collagen injection by ELISA method; format: functional, organism-based; method in brief: as §3
Rattus norvegicus [4] = assay: Antiarthritic activity in Wistar rat type-2 collagen-induced arthritis model assessed as reduction in serum anti-type-2 collagen IgG level at 3 mg/kg, ig via gavage administered 10 consecutive days starting from day 20 post type-2 collagen injection by ELISA method; format: functional, organism-based
Method in brief: (§4)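 CIA Wistar rats (chicken CII in BCG/IFA emulsion, intradermal twice 7 d apart) gavaged daily for 10 d from day 20. Serum collected after treatment; anti-CII IgG quantified with a rat anti-CII antibody ELISA kit. n = 10 per group; one-way ANOVA with Student−Newman−Keuls.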

Rattus norvegicus [5] = assay: Antiarthritic activity in Wistar rat type-2 collagen-induced arthritis model assessed as reduction in bone erosion at 0.6 to 15 mg/kg, ig via gavage administered 10 consecutive days starting from day 20 post type-2 collagen injection by X-ray method; format: functional, organism-based
Method in brief: (§5)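 CIA in male Wistar rats (chicken CII emulsion, two intradermal injections 7 d apart); daily gavage for 10 d from day 20. After treatment, hind limbs X-rayed. Left hind paw joints fixed in 10% formalin, decalcified in 10% EDTA for 28 d at 4 °C, paraffin-embedded, sectioned at 5 μm, H&E-stained and examined by light microscopy at 100×.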

Rattus norvegicus [6] = assay: (§6) Antiarthritic activity in Wistar rat type-2 collagen-induced arthritis model assessed as reduction in bone degeneration at 15 mg/kg, ig via gavage administered 10 consecutive days starting from day 20 post type-2 collagen injection by hematoxylin and eosin staining based light microscopy; format: functional, organism-based; method in brief: as §5
Rattus norvegicus [7] = assay: as §6, with “cartilage” for “bone”, “degeneration in joints” for “degeneration”; format: functional, organism-based; method in brief: as §5
Rattus norvegicus [8] = assay: Antiarthritic activity in Wistar rat type-2 collagen-induced arthritis model assessed as reduction in cartilage space narrowing at 0.6 to 15 mg/kg, ig via gavage administered 10 consecutive days starting from day 20 post type-2 collagen injection by X-ray method; format: functional, organism-based; method in brief: as §5
[9] = Toxicity in ig dosed Wistar rat measured 30 mins after administration via gavage at 4 h intervals during first 24 hrs and twice a day thereafter over the next 13 days; format: organism-based; settings: in vivo, po
Method in brief: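 OECD 425 up-and-down procedure in ten 7-week-old male Wistar rats, fasted overnight. Single gavage dose at 10 mL/kg, starting at 300 mg/kg with a progression factor of 1/0.75. Survival checked at 30 min, every 4 h for 24 h, then twice daily for 13 d. LD50 reported with a 95% confidence interval.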

Rattus norvegicus [10] = assay: Antiarthritic activity in Wistar rat type-2 collagen-induced arthritis model assessed as reduction in serum TNF-alpha level at 15 mg/kg, ig via gavage administered 10 consecutive days starting from day 20 post type-2 collagen injection by ELISA method; format: functional, organism-based; method in brief: as §3
Rattus norvegicus [11] = assay: Antiarthritic activity in Lewis rat Freund's adjuvant-induced arthritis model assessed as change in spleen weight at 0.6 to 15 mg/kg, ig administered through gavage pretreated for 1 hr followed by adjuvant challenge subsequent treatment for 9 days measured alternate days up to 24 days post dose; format: functional, organism-based; method in brief: as §2
Rattus norvegicus [12] = assay: as §1, with “reduction” for “change”, “mechanical allodynia in contralateral hind paw” for “thymus weight”, “challenge and” for “challenge”; format: functional, organism-based
Method in brief: (§7)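 Lewis rats with CFA-induced arthritis (0.1 mL intradermal, right hind paw), gavaged 1 h before induction and daily for 9 d. Mechanical withdrawal threshold measured 1 h after dosing. Rats habituated 30 min in individual cubicles; von Frey filament applied upward to the centre of each hind paw until withdrawal, maximum 55 g. Repeated twice at 10 min intervals; ipsilateral and contralateral paws recorded separately. n = 10; two-way ANOVA.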

Rattus norvegicus [13] = assay: Antiarthritic activity in Lewis rat Freund's adjuvant-induced arthritis model assessed as change in liver weight at 0.6 to 15 mg/kg, ig administered through gavage pretreated for 1 hr followed by adjuvant challenge subsequent treatment for 9 days measured alternate days up to 24 days post dose; format: functional, organism-based; method in brief: as §2
Rattus norvegicus [14] = assay: Antiarthritic activity in Wistar rat type-2 collagen-induced arthritis model assessed as reduction in serum anti-type-2 collagen IgG level at 0.6 mg/kg, ig via gavage administered 10 consecutive days starting from day 20 post type-2 collagen injection by ELISA method; format: functional, organism-based; method in brief: as §4
Rattus norvegicus [15] = assay: Antiarthritic activity in Wistar rat type-2 collagen-induced arthritis model assessed as reduction in IL-1beta mRNA expression at 15 mg/kg, ig via gavage administered 10 consecutive days starting from day 20 post type-2 collagen injection by qPCR analysis; format: functional, organism-based
Method in brief: (§8)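 Male Wistar rats (7 weeks old) given chicken CII (2 mg/mL in 0.1 M acetic acid) emulsified 1:1 in BCG/IFA adjuvant, two intradermal 0.3 mL injections 7 d apart. Gavage in saline daily for 10 d from day 20. Total RNA from ankle synovial tissue homogenate, reverse transcribed, qPCR in triplicate. Fold change vs blank control by 2−ΔΔCt.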

Rattus norvegicus [16] = assay: Antiarthritic activity in Wistar rat type-2 collagen-induced arthritis model assessed as reduction in arthritis index score administered as ig via gavage for 10 consecutive days starting from day 20 post type-2 collagen injection; format: functional
Method in brief: (§9)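 Male Wistar rats (7 weeks old) immunized with chicken CII in CFA/IFA, two intradermal 0.3 mL injections 7 d apart. Oral gavage in saline for 10 consecutive days starting day 20. Evaluation at baseline, predosing, and on alternate days thereafter: arthritis score; plethysmometer volume averaged over both hind paws; von Frey threshold 1 h post-dose (max 55 g, two repeats 10 min apart). n = 10.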

Rattus norvegicus [17] = assay: Antiarthritic activity in ig dosed Lewis rat Freund's adjuvant-induced arthritis model assessed as reduction in mechanical allodynia in ipsilateral hind paw administered through gavage pretreated for 1 hr followed by adjuvant challenge and subsequent treatment for 9 days measured alternate days up to 24 days post dose; format: functional, organism-based; method in brief: as §7
Rattus norvegicus [18] = assay: Antiarthritic activity in Wistar rat type-2 collagen-induced arthritis model assessed as reduction in mechanical allodynia administered as ig via gavage for 10 consecutive days starting from day 20 post type-2 collagen injection; format: functional; method in brief: as §9
Rattus norvegicus [19] = assay: Antiarthritic activity in Wistar rat type-2 collagen-induced arthritis model assessed as reduction in TNF-alpha mRNA expression at 15 mg/kg, ig via gavage administered 10 consecutive days starting from day 20 post type-2 collagen injection by qPCR analysis; format: functional, organism-based; method in brief: as §8
Rattus norvegicus [20] = assay: (§10) Antiarthritic activity in Lewis rat Freund's adjuvant-induced arthritis model assessed as reduction in arthritis index score at 3 mg/kg, ig administered through gavage pretreated for 1 hr followed by adjuvant challenge subsequent treatment for 9 days measured alternate days up to 24 days post dose; format: functional, organism-based
Method in brief: (§11)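 Female Lewis rats (8 weeks old) given a single intradermal injection of 0.1 mL CFA (heat-killed M. tuberculosis in paraffin oil) into the right hind paw. Gavage dosing in sterile saline 1 h before induction and daily for 9 d. Arthritis index scored (the paper reports the 18 d reading). n = 10 per group; Kruskal−Wallis with Dunn's test.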

Rattus norvegicus [21] = assay: Antiarthritic activity in Wistar rat type-2 collagen-induced arthritis model assessed as reduction in bone degradation at 0.6 to 15 mg/kg, ig via gavage administered 10 consecutive days starting from day 20 post type-2 collagen injection by X-ray method; format: functional, organism-based; method in brief: as §5
Rattus norvegicus [22] = assay: as §10, with “0.6” for “3”, “challenge and” for “challenge”; format: functional, organism-based; method in brief: as §11
Rattus norvegicus [23] = assay: Antiarthritic activity in Wistar rat type-2 collagen-induced arthritis model assessed as reduction in serum anti-type-2 collagen IgG level at 15 mg/kg, ig via gavage administered 10 consecutive days starting from day 20 post type-2 collagen injection by ELISA method; format: functional, organism-based; method in brief: as §4
Rattus norvegicus [24] = assay: Antiarthritic activity in Wistar rat type-2 collagen-induced arthritis model assessed as reduction in joint tissue IL-1beta level at 15 mg/kg, ig via gavage administered 10 consecutive days starting from day 20 post type-2 collagen injection by ELISA method; format: functional, organism-based; method in brief: as §3
Rattus norvegicus [25] = assay: Antiarthritic activity in Lewis rat Freund's adjuvant-induced arthritis model assessed as reduction in arthritis index score at 15 mg/kg, ig administered through gavage pretreated for 1 hr followed by adjuvant challenge subsequent treatment for 9 days measured alternate days up to 24 days post dose; format: functional, organism-based; method in brief: as §11

## C=C[C@@]12CN(C)[C@H]3C[C@]14C(=Nc1ccccc14)[C@H]1C[C@@H]2[C@@H]3CO1
Rattus norvegicus [1]
  Activity: Active
Rattus norvegicus [2]
  Activity: Active
Rattus norvegicus [3]
  Activity: Active
Rattus norvegicus [4]
  Activity: Active
Rattus norvegicus [5]
  Activity: Active
Rattus norvegicus [6]
  Activity: Active
Rattus norvegicus [7]
  Activity: Active
Rattus norvegicus [8]
  Activity: Active
[9]
  LD50 at 14 days: 300 mg/kg
Rattus norvegicus [10]
  Activity: Active
Rattus norvegicus [11]
  Activity: inactive
Rattus norvegicus [12]
  Activity: inactive
Rattus norvegicus [13]
  Activity: Active
Rattus norvegicus [14]
  Activity: inactive
Rattus norvegicus [15]
  Activity: Active
Rattus norvegicus [16]
  Activity: Dose-dependent effect
Rattus norvegicus [17]
  Activity: Dose-dependent effect
Rattus norvegicus [18]
  Activity: Dose-dependent effect
Rattus norvegicus [19]
  Activity: Active
Rattus norvegicus [20]
  Activity: Active
Rattus norvegicus [21]
  Activity: Active
Rattus norvegicus [22]
  Activity: Active
Rattus norvegicus [23]
  Activity: Active
Rattus norvegicus [24]
  Activity: Active
Rattus norvegicus [25]
  Activity: Active
